ChEMBL document CHEMBL1131615, “Synthesis and tyrosine kinase inhibitory activity of a series of 2-amino-8H-pyrido[2,3-d]pyrimidines: identification of potent, selective platelet-derived growth factor receptor tyrosine kinase inhibitors” (J Med Chem, 1998)
Blank lines part the entries; values can stand above or below the compound they belong to.

Columns and labels:
[1] = biological target: Platelet-derived growth factor receptor (Mus musculus, UniProt P05622+P26618); test: Inhibition against of platelet-derived growth factor receptor (PDGFr)
[2] = biological target: Proto-oncogene tyrosine-protein kinase Src (Mus musculus, UniProt P05480); test: Inhibition of mouse c-Src tyrosine kinase
Sequence of Proto-oncogene tyrosine-protein kinase Src (P05480 2-535 limits assumed): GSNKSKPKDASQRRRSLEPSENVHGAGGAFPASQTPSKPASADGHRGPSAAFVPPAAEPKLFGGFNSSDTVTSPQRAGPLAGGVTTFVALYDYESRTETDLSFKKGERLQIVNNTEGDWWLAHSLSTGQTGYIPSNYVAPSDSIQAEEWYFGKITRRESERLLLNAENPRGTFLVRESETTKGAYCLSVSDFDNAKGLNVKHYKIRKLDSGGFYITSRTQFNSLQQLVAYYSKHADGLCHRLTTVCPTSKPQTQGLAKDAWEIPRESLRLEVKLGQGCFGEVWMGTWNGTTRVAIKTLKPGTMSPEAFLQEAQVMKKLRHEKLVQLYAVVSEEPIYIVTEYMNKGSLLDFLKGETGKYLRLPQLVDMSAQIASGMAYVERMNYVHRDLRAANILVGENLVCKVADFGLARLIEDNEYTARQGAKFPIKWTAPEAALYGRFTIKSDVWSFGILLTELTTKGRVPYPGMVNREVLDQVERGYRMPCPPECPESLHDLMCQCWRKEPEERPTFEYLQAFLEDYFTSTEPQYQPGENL

[3] = biological target: Fibroblast growth factor receptor (Mus musculus, UniProt P21803+Q03142+P16092+Q61851); test: Inhibition of mouse fibroblast growth factor receptor tyrosine kinase (FGFr); assay type: protein assay
[4] = biological target: T1, Platelet-derived growth factor receptor (PDGFr) (Rattus norvegicus, UniProt P20786+Q05030); test: Inhibition of PDGF-stimulated Platelet-derived growth factor receptor autophosphorylation in C6 rat glioma cells after 2 hr; assay type: cell-based
[5] = biological target: T1, Platelet-derived growth factor receptor (PDGFr); test: Inhibition of PDGF-stimulated Platelet-derived growth factor receptor autophosphorylation in rat aortic vascular smooth muscle cells (RAVSMCs) after 2 hr
Rattus norvegicus [6] = test: Compound was tested for area under concentration -time curve from time 0 to time infinity in three male Wistar rats at a single 5 mg/kg oral gavage dose.; assay type: ADME, organism-based; design: dose 5 mg/kg, route oral; conditions: in vivo
In short: (§1)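 Single 5 mg/kg oral gavage dose given to three male Wistar rats, in 17% PEG 400/83% methylcellulose (0.5%). Heparinized plasma was taken by jugular vein cannula from 0 to 48 h; lower limit of quantitation was 10 ng/mL. Noncompartmental analysis: t1/2 = 0.693/λz (log-linear terminal regression); AUC by trapezoidal rule, extrapolated to infinity.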

C6 [7] = test: C6 glioma 3-day proliferation followed by soft agar growth with continuous treatment; assay type: functional, cell-based; conditions: Rattus norvegicus, C6, 72 h
In short: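 C6 rat glioma cells exposed to a range of compound concentrations for 3 days in culture, then cloned in soft agar with drug kept present throughout colony growth. IC50 derived.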

[8] = Compound was tested for maximum observed concentration in three male Wistar rats at a single 5 mg/kg oral gavage dose; assay type: ADME, organism-based; design: dose 5 mg/kg, route oral; conditions: rat, in vivo; in short: as §1
[9] = Compound was tested for time to reach Cmax in three male Wistar rats at a single 5 mg/kg oral gavage dose.; assay type: ADME, organism-based; design: dose 5 mg/kg, route oral; conditions: rat, in vivo; in short: as §1
Rattus norvegicus [10] = test: Compound was tested for area under concentration -time curve from time 0 to time of last detectable concentration in three male Wistar rats at a single 5 mg/kg oral gavage dose; assay type: ADME, organism-based; design: dose 5 mg/kg, route oral; conditions: in vivo; in short: as §1
C6 [11] = test: C6 glioma 3-day proliferation followed by soft agar growth without treatment; assay type: functional, cell-based; conditions: Rattus norvegicus, C6, 72 h
In short: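 C6 rat glioma cells exposed to a range of compound concentrations for 3 days in culture, then cloned in soft agar with drug removed. IC50 derived.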

C6 [12] = test: Inhibition of rat C6 glioma cell proliferation in sulforhodamine B assay; assay type: functional, cell-based
In short: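 C6 rat glioma cells cultured 4 days with a range of compound concentrations; growth read by sulforhodamine B staining, giving IC50.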

[13] = Compound was tested for apparent terminal phase elimination half life in three male Wistar rats at a single 5 mg/kg oral gavage dose; assay type: ADME, organism-based; design: dose 5 mg/kg, route oral; conditions: rat, in vivo; in short: as §1
Mus musculus [14] = test: Weight change after 20 mg/kg peroral dose, days 1-15 treatment of PDGF-transfected cell tumor; assay type: functional, organism-based; design: dose 20 mg/kg
In short: (§2)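 Nude mice (18-22 g), randomized, implanted sc in the right axilla on day 0 with tumor fragments maintained by serial passage in nude mice. Tumors were C6 rat glioma, NIH 3T3 transfected with human PDGF ββ, or DU-145 prostate. At least 6 mice per group, 12 controls. Oral dosing by average cage weight on the stated days.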

Mus musculus [15] = test: Net reduction in PDGF-transfected cell tumor burden after 20 mg/kg peroral dose, days 1-15 administration; assay type: functional; conditions: route oral
In short: (§3)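 Tumor lines (C6 rat glioma; NIH 3T3 fibroblasts transfected with human PDGF-ββ; DU-145 prostatic adenocarcinoma) were kept by serial passage in nude mice. Randomized nude mice weighing 18-22 g received sc tumor fragments in the right axilla on day 0, with at least 6 per treated group and 12 controls. Oral dosing was based on average cage weight. Net cell kill is given as log10.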

C6 [16] = test: Net reduction in C6 glioma cell tumor burden after 40 mg/kg peroral dose, days 1-15 administration; assay type: functional; conditions: route oral; in short: as §3
DU-145 [17] = test: Delay between treated (T) and control (C) DU-145 cell tumors reaching 750 mg at 48 mg/kg peroral dose, days 16-20,23-27,30-34 administration; assay type: functional; conditions: route oral; in short: as §2
C6 [18] = test: Ratio of treated/control C6 glioma cell tumor mass at 40 mg/kg peroral dose, days 1-15 administration; assay type: functional; conditions: route oral
In short: (§4)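 Nude mouse sc axillary tumor-fragment xenografts implanted on day 0 (6-8 treated, 12 controls), with oral dosing on the stated schedule. T/C = median treated tumor mass / median control tumor mass × 100%, on the last therapy day.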

Mus musculus [19] = test: Ratio of treated/control PDGF-transfected cell tumor mass at 20 mg/kg peroral dose, days 1-15 administration; assay type: functional; conditions: route oral; in short: as §4
DU-145 [20] = test: Weight change after 48 mg/kg peroral dose, days 16-20,23-27,30-34 treatment of DU-145 cell tumor
DU-145 [21] = test: Net reduction in DU-145 cell tumor burden after 48 mg/kg peroral dose, days 16-20,23-27,30-34 administration; assay type: functional; conditions: route oral; in short: as §3
Mus musculus [22] = test: Delay between treated (T) and control (C) PDGF-transfected cell tumors reaching 750 mg at 20 mg/kg peroral dose, days 1-15 administration; assay type: functional; conditions: route oral; in short: as §2
C6 [23] = test: Delay between treated (T) and control (C) C6 glioma cell tumors reaching 750 mg at 40 mg/kg peroral dose, days 1-15 administration; assay type: functional; conditions: route oral; in short: as §2
C6 [24] = test: Weight change after 40 mg/kg peroral dose, days 1-15 treatment of C6 glioma cell tumor; assay type: functional; conditions: route oral; in short: as §2
DU-145 [25] = test: Ratio of treated/control DU-145 cell tumor mass at 48 mg/kg peroral dose, days 16-20, 23-27, 30-34 administration; assay type: functional; conditions: route oral; in short: as §4
Rattus norvegicus [26] = test: Compound was tested for area under concentration -time curve from time 0 to time infinity in three male Wistar rats at a single 5 mg/kg oral gavage dose; assay type: ADME, organism-based; design: dose 5 mg/kg, route oral; conditions: in vivo; in short: as §1

Compound: Nc1ncc2cc(-c3c(Cl)cccc3Cl)c(=O)n(Cc3ccncc3)c2n1
IC50 [1]: 1200 nM
IC50 [2]: 630 nM

Compound: CN(C)CCCn1c(=O)c(-c2c(Cl)cccc2Cl)cc2cnc(N)nc21
IC50 [3]: 880 nM
IC50 [1]: 1800 nM
IC50 [2]: 50 nM

Compound: Cn1c(=O)c(-c2ccccc2)cc2cnc(Nc3ccncc3)nc21
IC50 [3]: 4700 nM
IC50 [1]: 320 nM
IC50 [2]: 470 nM

Compound: CCn1c(=O)c(-c2ccccc2)cc2cnc(Nc3ccccc3)nc21
IC50 [3]: 1500 nM
IC50 [1]: 180 nM
IC50 [2]: 1800 nM
IC50 [4]: > 25 nM
IC50 [5]: 4.6 nM

Compound: Cn1c(=O)c(-c2ccsc2)cc2cnc(Nc3ccccc3)nc21
IC50 [3]: > 50000 nM
IC50 [1]: 800 nM
IC50 [2]: 8100 nM

Compound: CCN(CC)CCOc1ccc(Nc2ncc3cc(-c4c(Cl)cccc4Cl)c(=O)n(CC)c3n2)cc1
IC50 [3]: 30 nM
IC50 [1]: 150 nM
IC50 [2]: 17 nM

Compound: CNc1ncc2cc(-c3ccsc3)c(=O)n(C)c2n1
IC50 [3]: > 50000 nM
IC50 [1]: > 50000 nM
IC50 [2]: > 50000 nM

Compound: Cn1c(=O)c(-c2cccs2)cc2cnc(Nc3ccccc3)nc21
IC50 [3]: > 50000 nM
IC50 [1]: 950 nM
IC50 [2]: > 50000 nM

Compound: CC(C)(C)OC(=O)Cn1c(=O)c(-c2c(Cl)cccc2Cl)cc2cnc(N)nc21
IC50 [3]: 1700 nM
IC50 [1]: 7200 nM
IC50 [2]: 560 nM

Compound: CCN(CC)CCOc1ccc(Nc2ncc3cc(-c4ccsc4)c(=O)n(C)c3n2)cc1
IC50 [3]: 2900 nM
IC50 [1]: 54 nM
IC50 [2]: 210 nM
IC50 [5]: 54 nM

Compound: CCn1c(=O)c(-c2ccsc2)cc2cnc(Nc3ccccc3)nc21
IC50 [3]: > 50000 nM
IC50 [1]: 410 nM
IC50 [2]: 41000 nM
IC50 [4]: > 25 nM

Compound: COC(=O)Cn1c(=O)c(-c2c(Cl)cccc2Cl)cc2cnc(N)nc21
IC50 [3]: 1700 nM
IC50 [1]: 5000 nM
IC50 [2]: 340 nM

Compound: CC(C)Cn1c(=O)c(-c2c(Cl)cccc2Cl)cc2cnc(N)nc21
IC50 [3]: 500 nM
IC50 [1]: 1600 nM
IC50 [2]: 890 nM

Compound: Nc1ncc2cc(-c3c(Cl)cccc3Cl)c(=O)n(Cc3ccccc3)c2n1
IC50 [3]: 1400 nM
IC50 [1]: 4200 nM
IC50 [2]: 160 nM

Compound: Cn1c(=O)c(-c2ccsc2)cc2cnc(Nc3ccncc3)nc21
IC50 [3]: 22600 nM
IC50 [1]: 480 nM
IC50 [2]: 1700 nM

Compound: CCN(CC)CCOc1ccc(Nc2ncc3cc(-c4ccccc4)c(=O)n(CC)c3n2)cc1
Weight change (Mus musculus [14]): Weight gain
Net log cell kill (Mus musculus [15]): -1.2
Net log cell kill (C6 [16]): -0.3
IC50 [3]: 88 nM
IC50 [1]: 31 nM
IC50 (C6 [7]): 120 nM
T-C (DU-145 [17]): 11.4 days
IC50 [2]: 31 nM
IC50 [4]: 3 nM
T/C (C6 [18]): 0%
Cmax [8]: 78.3 ng/mL
Tmax [9]: 2.67 h
T/C (Mus musculus [19]): 1%
Weight change (DU-145 [20]): Weight gain
Net log cell kill (DU-145 [21]): -0.4
AUC (Rattus norvegicus [10]): 525 ng·h/mL
T-C (Mus musculus [22]): 6.9 days
T-C (C6 [23]): 9.6 days
Weight change (C6 [24]): -0.7 g
T/C (DU-145 [25]): 40%
AUC (Rattus norvegicus [26]): 828 ng·h/mL
IC50 (C6 [11]): 150 nM
IC50 (C6 [12]): 1200 nM
half-life [13]: 6.65 h

Compound: Cn1c(=O)c(-c2c(Cl)cccc2Cl)cc2cnc(N)nc21
IC50 [3]: 1300 nM
IC50 [1]: 3800 nM
IC50 [2]: 260 nM

Compound: Nc1ncc2cc(-c3c(Cl)cccc3Cl)c(=O)n(CCCOCc3ccccc3)c2n1
IC50 [3]: 3200 nM
IC50 [1]: 6800 nM
IC50 [2]: 1400 nM

Now from value to compound, other results behind:

IC50 [3]: > 50000 nM
IC50 [1]: 24400 nM
IC50 [2]: > 50000 nM
Compound: Cn1c(=O)c(-c2ccsc2)cc2cnc(N)nc21

IC50 [1]: 980 nM
IC50 [2]: 160 nM
Compound: CCn1c(=O)c(-c2c(Cl)cccc2Cl)cc2cnc(N)nc21

IC50 [3]: 5000 nM
IC50 [1]: 290 nM
IC50 [2]: 2400 nM
Compound: Cn1c(=O)c(-c2ccccc2)cc2cnc(Nc3ccccc3)nc21

IC50 [3]: 350 nM
IC50 [1]: 42 nM
IC50 [2]: 140 nM
Compound: CCN(CC)CCOc1ccc(Nc2ncc3cc(-c4ccccc4)c(=O)n(C)c3n2)cc1

IC50 [3]: > 50000 nM
IC50 [1]: > 50000 nM
IC50 [2]: > 50000 nM
Compound: Cn1c(=O)c(-c2ccc(-c3ccccc3)cc2)cc2cnc(Nc3ccccc3)nc21

IC50 [3]: 580 nM
IC50 [1]: 1200 nM
IC50 [2]: 330 nM
Compound: CCCCn1c(=O)c(-c2c(Cl)cccc2Cl)cc2cnc(N)nc21

AUC (Rattus norvegicus [6]): 5240 ng·h/mL
IC50 [3]: 1100 nM
IC50 [1]: 74 nM
IC50 [2]: 410 nM
IC50 [4]: 58 nM
Cmax [8]: 730 ng/mL
Tmax [9]: 1.5 h
AUC (Rattus norvegicus [10]): 4760 ng·h/mL
half-life [13]: 3.72 h
Compound: CCn1c(=O)c(-c2ccccc2)cc2cnc(Nc3ccncc3)nc21
IC50 (C6 [7]): 4900 nM
IC50 (C6 [11]): 13200 nM
IC50 (C6 [12]): 7200 nM

IC50 [3]: 7900 nM
IC50 [1]: > 50000 nM
IC50 [2]: > 50000 nM
Compound: Nc1ncc2cc(-c3c(Cl)cccc3Cl)c(=O)n(CC(=O)O)c2n1

IC50 [3]: 370 nM
IC50 [1]: 1100 nM
IC50 [2]: 180 nM
Compound: Nc1ncc2cc(-c3c(Cl)cccc3Cl)c(=O)n(CCCO)c2n1

IC50 [3]: 510 nM
IC50 [1]: 1200 nM
IC50 [2]: 630 nM
Compound: CCCn1c(=O)c(-c2c(Cl)cccc2Cl)cc2cnc(N)nc21
